What was measured:
Plasma [1] = experiment: AUC (0 to t) in plasma of healthy human treated with [14C]GSK2251052 at 1500 mg, iv infusion for 1 hr as single dose; format: ADME, organism-based; settings: in vivo
In short: (§1)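 Six fasted healthy men received 1500 mg [14C]GSK2251052 as a 1-h constant-rate i.v. infusion. K2EDTA plasma was sampled from predose to 72 h, with profiling samples added at 96, 144 and 336 h. Parent and M3 were measured by validated LC/MS/MS after methanol/formic acid precipitation with stable-label internal standards (range 5–10,000 ng/ml). Noncompartmental analysis used actual times, linear-up/log-down trapezoids and CL = dose/AUC(0-∞).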

Plasma [2] = experiment: AUC (0 to infinity) in plasma of healthy human treated with [14C]GSK2251052 at 1500 mg, iv infusion for 1 hr as single dose; format: ADME, organism-based; design: dose 1500 mg, route intravenous, time infinity; settings: in vivo; in short: as §1
Plasma [3] = experiment: Cmax in plasma of healthy human treated with [14C]GSK2251052 at 1500 mg, iv infusion for 1 hr as single dose; format: ADME, organism-based; design: dose 1500 mg, route intravenous; settings: in vivo; in short: as §1
Plasma [4] = experiment: Half life in plasma of healthy human treated with [14C]GSK2251052 at 1500 mg, iv infusion for 1 hr as single dose; format: ADME, organism-based; settings: in vivo
In short: (§2)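 Healthy men got a single 1500 mg [14C] dose by 1 h i.v. infusion. K2EDTA blood was sampled up to 336 h. Radioactivity in blood and plasma was measured by LSC, with AMS for plasma below LLQ. Parent and M3 were measured by LC/MS/MS (5–10,000 ng/ml range). Noncompartmental analysis used actual times, with t1/2 = ln2/λz and Tmax observed directly, timed from infusion start.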

Plasma [5] = experiment: Tmax in plasma of healthy human treated with [14C]GSK2251052 at 1500 mg, iv infusion for 1 hr as single dose; format: ADME, organism-based; settings: in vivo; in short: as §2
[6] = Drug recovery in cynomolgus monkey liver S9 fraction at pH 7.4 treated with [14C]GSK2251052 at 500 uM after 3 hrs by liquid scintillation counting in presence of NAD+; format: ADME, subcellular, Macaca fascicularis; settings: s9, pH 7.4, 3 h
[7] = Drug recovery in cynomolgus monkey liver S9 fraction at pH 8.4 treated with [14C]GSK2251052 at 500 uM after 3 hrs by liquid scintillation counting in presence of NAD+; format: ADME, subcellular, Macaca fascicularis; settings: s9, pH 8.4, 3 h
[8] = Drug recovery in cynomolgus monkey liver S9 fraction at pH 8.8 treated with [14C]GSK2251052 at 500 uM after 3 hrs by liquid scintillation counting in presence of NAD+; format: ADME, subcellular, Macaca fascicularis; settings: s9, pH 8.8, 3 h
[9] = Drug recovery in cynomolgus monkey liver cytosol at pH 7.4 treated with [14C]GSK2251052 at 500 uM after 3 hrs by liquid scintillation counting in presence of NAD+; format: ADME, Macaca fascicularis; settings: pH 7.4, 3 h
[10] = Drug recovery in cynomolgus monkey liver cytosol at pH 8.4 treated with in presence of NAD+ [14C]GSK2251052 at 500 uM after 3 hrs by liquid scintillation counting; format: ADME, Macaca fascicularis; settings: pH 8.4, 3 h
[11] = Drug recovery in cynomolgus monkey liver microsomes at pH 7.4 treated with [14C]GSK2251052 at 500 uM after 3 hrs by liquid scintillation counting in presence of NAD+; format: ADME, Macaca fascicularis; settings: pH 7.4, 3 h
[12] = Drug recovery in healthy human urine treated with [14C]GSK2251052 at 1500 mg, iv infusion for 1 hr as single dose after 120 to 336 hrs by HPLC method; format: ADME, organism-based; settings: in vivo
In short: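 Urine pooled by weight per subject over 0–120 h; 120–336 h pools from all subjects combined into one composite. Centrifuged at ~21,000g, then supernatant profiled by HPLC (Atlantis T3, ammonium acetate pH 4.5/methanol, 30°C) with radiochemical detection plus MS identification. Results are % of dose, corrected for centrifugation recovery measured by triplicate LSC.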

[13] = Drug recovery in healthy human feces treated with [14C]GSK2251052 at 1500 mg, iv infusion for 1 hr as single dose after 120 hrs by HPLC method; format: ADME, organism-based; settings: in vivo
In short: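 Feces pooled over 0–120 h per subject by sample weight. About 1 g homogenate extracted twice with 4 volumes of acetonitrile:methanol:water:formic acid (50:25:25:1) under 20 min sonication. Extracts dried and reconstituted in water:methanol 90:10. Profiled by HPLC (Atlantis T3, ammonium acetate pH 4.5/methanol, 30°C) with fraction radiocounting and Orbitrap MS. Results given as % of dose, corrected for extraction recovery.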

[14] = Drug metabolism in human liver cytosol assessed as ADH-mediated compound formation treated with GSK2251052 at 50 to 500 uM by spectrophotometry in presence of NAD+; format: ADME; settings: TDE = time-dependent effect
[15] = Drug metabolism assessed as purified ADH (unknown origin)-mediated compound formation treated with GSK2251052 at 50 to 500 uM by spectrophotometry in presence of NAD+; format: ADME; settings: human, TDE = time-dependent effect
Liver cytosol = experiment: Drug metabolism in human liver cytosol assessed as compound formation treated with GSK2251052 at 50 to 500 uM after 3 hrs by spectrophotometry in presence of NAD+ and ADH inhibitor 4-MP; format: ADME
[16] = Drug recovery in healthy human feces treated with [14C]GSK2251052 at 1500 mg, iv infusion for 1 hr as single dose after 0 to 120 hrs by HPLC method; settings: in vivo

AUCt (Plasma [1]) [µg·h/mL]	AUC (Plasma [2]) [µg·h/mL]	Cmax (Plasma [3]) [ng/mL]	t1/2 (Plasma [4]) [h]	Tmax (Plasma [5]) [h]	Drug recovery [6] [%]	Drug recovery [7] [%]	Drug recovery [8] [%]	Drug recovery [9] [%]	Drug recovery [10] [%]	Drug recovery [11] [%]	Drug recovery ([12]; in the assay text read “0 to 120 hrs” for “120 to 336 hrs”) [%]	Drug recovery [13] [%]	Drug metabolism [14]	Drug metabolism [15]	Drug metabolism (Liver cytosol)	Drug recovery [16] [%]	Drug recovery ([12]; BLD = below limit of detection)	Structure (SMILES)
101	103	1770	77.3	7	7.7	6.7	4.3	1.7	0.9	2.5	43.8	3.3	tde	tde	metabolite_not_detected	3.3	–	Cl.NC[C@H]1OB(O)c2c(OCCC(=O)O)cccc21
–	–	–	–	–	–	–	–	–	–	–	–	–	–	–	–	–	BLD	CC(=O)NC[C@H]1OB(O)c2c(OCCC(=O)O)cccc21

— ChEMBL document CHEMBL3526029, “Disposition and metabolism of GSK2251052 in humans: a novel boron-containing antibiotic” (Drug Metab Dispos, 2013)
